# LANA-H2A inh – blockers of LANA interaction with H2A/H2B – biochemical, FP readout, HTS, primary screen. cell-free LANA-H2A/H2B peptide, fluorescence polarization. Protein LANA1 (Human herpesvirus 8 type P (isolate GK18)), Q9QR71. inhibition, % (test concentration not listed). 0.6% of 320,000 active; in the data active = inhibition mostly above about 10%, no sharp cut-off; inactive = mostly below about 6.7%
# Target sequence (Q9QR71 whole entry, looked up): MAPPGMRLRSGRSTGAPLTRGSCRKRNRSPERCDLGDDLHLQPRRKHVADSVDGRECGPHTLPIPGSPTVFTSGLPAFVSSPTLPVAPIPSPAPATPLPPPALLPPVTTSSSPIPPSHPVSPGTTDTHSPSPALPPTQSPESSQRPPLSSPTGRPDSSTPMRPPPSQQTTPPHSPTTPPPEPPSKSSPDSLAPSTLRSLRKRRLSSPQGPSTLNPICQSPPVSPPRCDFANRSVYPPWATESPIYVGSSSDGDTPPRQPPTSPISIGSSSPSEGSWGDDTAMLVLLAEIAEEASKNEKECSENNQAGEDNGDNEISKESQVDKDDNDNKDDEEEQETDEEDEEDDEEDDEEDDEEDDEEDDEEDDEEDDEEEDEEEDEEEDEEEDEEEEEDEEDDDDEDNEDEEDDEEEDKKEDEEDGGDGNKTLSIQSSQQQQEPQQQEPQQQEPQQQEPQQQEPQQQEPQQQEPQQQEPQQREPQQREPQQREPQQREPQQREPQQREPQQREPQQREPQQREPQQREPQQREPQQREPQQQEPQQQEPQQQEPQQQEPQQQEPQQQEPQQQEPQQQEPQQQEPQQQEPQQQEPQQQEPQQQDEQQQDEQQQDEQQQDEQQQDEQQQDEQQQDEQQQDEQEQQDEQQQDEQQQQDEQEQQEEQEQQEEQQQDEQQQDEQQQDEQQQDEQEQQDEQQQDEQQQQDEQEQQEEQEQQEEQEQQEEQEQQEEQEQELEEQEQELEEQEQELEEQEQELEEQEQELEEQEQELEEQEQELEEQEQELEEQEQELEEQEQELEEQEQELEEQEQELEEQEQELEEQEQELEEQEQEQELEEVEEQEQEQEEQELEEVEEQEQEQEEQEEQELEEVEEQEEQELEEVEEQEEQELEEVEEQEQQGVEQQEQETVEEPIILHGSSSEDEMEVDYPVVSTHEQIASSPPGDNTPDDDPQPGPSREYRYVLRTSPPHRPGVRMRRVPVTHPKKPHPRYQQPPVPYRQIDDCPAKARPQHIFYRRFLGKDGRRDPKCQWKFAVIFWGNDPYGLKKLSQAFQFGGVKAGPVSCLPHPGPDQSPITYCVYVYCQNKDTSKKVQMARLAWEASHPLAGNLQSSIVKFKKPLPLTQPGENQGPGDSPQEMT
# CAL PDZ FP-1 – CAL PDZ peptide-binding inhibitors, primary screen, biochemical, fluorescence polarization, Cer-tagged CAL PDZ, HTS. inhibition, % at 20 µM. 0.02% of 330,000 active. purified CAL PDZ, TMR-peptide fluorescence polarization, 1 h. Golgi-associated PDZ and coiled-coil motif-containing protein (Homo sapiens), Q9HD26. AID 504414, 2011;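 active = highest replicate inhibition of at least 40%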
#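 material = purified tagged CAL PDZ domain construct (CerCALP) | buffer or medium = sodium phosphate/NaCl buffer pH 7.4 with TCEP, IgG, Thesit | reagent = TMR-labelled reporter peptide T*-PRC34 bound in PDZ groove | incubation = 1 h room-temperature incubation prior to read | measured by = fluorescence polarization (mP) | evaluation = percent inhibition from loss of millipolarization | control set = unlabelled peptide and DMSO controls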
# Keap1-Nrf2 PPI – Keap1-Nrf2 protein-protein interaction inhibitors, primary screen, biochemical, fluorescence polarization, single point | inhibition, % at 9.4 µM | Kelch-like ECH-associated protein 1 (Homo sapiens), Q14145 | 0.15% of 340,000 active | Keap1 Kelch-Nrf2 peptide fluorescence polarization, 1536-well; in the data active = inhibition above about 12%;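 note: human Keap1 Kelch domain with fluorescein labeled Nrf2 9mer peptide probe; higher means more block of Keap1 binding to Nrf2 peptide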
# CaV13 FRET inh – Disruptors of the CACNA1D IQ motif to Ca2+-dependent inactivation inhibitor domain association, primary screening, Förster resonance energy transfer in intact living …; inhibition, % at 12.3 µM; AID 743397; HEK cells, CFP/YFP FRET ICDI-IQ, plate reader, 10 min; percent FRET-ratio fall versus neutral wells; 0.098% of 340,000 active;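 active = mean replicate inhibition of at least 30% and at least 1% of replicates passing that level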
# LANA DNA inh – inhibitors of KSHV C-LANA binding to DNA, primary screen, biochemical, fluorescence polarization, FAM-LBS DNA, MBP-C-LANA, single point. 0.078% of 340,000 active. inhibition, % at 9 µM. Kaposi's sarcoma herpesvirus LANA C-terminal domain (residues 932-1162) DNA binding;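 active = highest replicate inhibition at or above 60% at 9 µM, even if other replicates fall short; inactive = all replicates below 60% inhibition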
# CAL PDZ FP-2 – untagged CAL PDZ binding inhibitors, primary screen, biochemical, fluorescence polarization, HTS. AID 602252, 2012. 0.92% of 300,000 active. purified CAL PDZ, TMR-peptide fluorescence polarization, 1 h. inhibition, % at 24.9 µM. Golgi-associated PDZ and coiled-coil motif-containing protein (Homo sapiens), Q9HD26;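 active = mean inhibition of at least 30% with at least half of replicates also reaching 30%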
# A number is an active result; . = inactive; / = no result given; + = active, no number; ! = repeats disagree. Most compounds without a hit are left out; they make up all but 1.5% or so of the library.
SMILES,LANA-H2A inh,CAL PDZ FP-1,Keap1-Nrf2 PPI,CaV13 FRET inh,LANA DNA inh,CAL PDZ FP-2
CCOC(=O)C1(Cc2ccccc2)CCCN(C(=O)c2cn[nH]c2)C1 (centres undefined),.,.,.,.,.,.
COc1ccc(C)cc1N(CC(=O)NC1CCCC1)C(=O)Cn1nnc(-c2ccc(C)o2)n1,/,.,.,.,.,103
COC(=O)c1c(SCC(=O)NC2CCCCC2)[nH]c2ccccc2c1=O,.,.,.,.,.,31
CC(=O)Oc1ccccc1-c1nc(C)nc(N(C)C(C)=O)n1,43.9,.,.,.,.,/
O=C(Nc1nccs1)c1ccc2ccccc2n1,.,.,.,.,.,34.6
Nc1nc2c(nnn2C2CC(O)C(CO)O2)c(=O)[nH]1 (centres undefined),/,/,/,.,/,/
CC(C)[C@H](NC(=O)[C@H](C)NC(=O)OC(C)(C)C)C(=O)N1CCC2CCN(Cc3ccccc3)CC21 (some centres undefined),/,/,/,.,/,/
CCN(CC(=O)NCc1cccs1)C(=O)c1cccc(Cl)c1,.,.,.,.,.,.
N=c1oc2cc(O)ccc2cc1C(=O)Nc1ccc(Br)cc1,.,.,.,+,.,.
O=S1(=O)c2ccc(Br)cc2OCCC2CCCCN21 (centres undefined),/,/,/,.,/,/
COc1ccc(CCNC(=O)C(=O)N/N=C/c2cccs2)cc1OC,.,.,.,.,.,77.6
Cc1ccc2c(c1)C(=C(C#N)C#N)CCN2,/,.,.,.,.,39
Cc1cc(C)cc(NC(=O)N2CCCC2C(=O)NCc2ccco2)c1 (centres undefined),.,.,.,.,.,76
COc1ccc(Cc2nc3ccc(C(=O)N(C)C(C)c4ccon4)cc3o2)cc1 (centres undefined),.,.,.,/,.,34
COc1ccc(OC)c(NC(=O)COC(=O)CNC(=O)c2ccc(OC)c(OC)c2)c1,.,.,.,.,.,.
Cc1ccc(S(=O)(=O)Nc2ccc3c(c2)nc(CCN2CCOCC2)n3C)cc1,.,.,.,.,.,32.2
COc1ccccc1N(C(C)=O)c1nc(C)cc(C)c1C#N,.,.,.,.,.,31
COc1ccc(OC)c(CN(CC(F)(F)F)S(=O)(=O)c2ccccc2Br)c1,/,/,/,.,/,/
CC(C)c1[nH]nc2c1C(c1cccc(C(F)(F)F)c1)N(c1ccccc1)C2=O (centres undefined),/,/,/,.,/,/
Cc1cc(C)nc(NC(=O)c2c(-c3c(Cl)cccc3Cl)noc2C)n1,.,/,.,/,.,.
Cc1cc(C)c(NC(=O)COC(=O)C2CCC2)c(Cl)c1,.,.,.,.,.,.
Cc1ccc2oc(=O)c(/C=C(\O)c3ccco3)nc2c1,4.3,.,.,.,.,.
COC(=O)c1cc2c(c3c4ccccc4n(S(=O)(=O)c4ccc(OC)cc4)c13)C(=O)N(Cc1ccc(N(C)C)cc1)C2,/,/,/,.,/,/
Cc1ccc(/C=N\NC(=O)COc2ccc(C)cc2[N+](=O)[O-])cc1,.,.,.,.,.,.
C=CCNc1oc(-c2ccco2)nc1S(=O)(=O)c1ccccc1,.,.,.,.,.,/
SMILES,LANA-H2A inh,CAL PDZ FP-1,Keap1-Nrf2 PPI,CaV13 FRET inh,LANA DNA inh,CAL PDZ FP-2
COc1ccc(CCN=C(N)NS(=O)(=O)c2ccc(F)cc2)cc1,.,.,.,73,.,.
C/C(=N\NS(=O)(=O)c1cccc([N+](=O)[O-])c1)c1cccnc1,.,.,.,.,.,.
COc1cc(C(=O)NCC(=O)OCC(=O)c2ccc[nH]2)cc(OC)c1OC,.,.,.,.,.,61.0
C=CCn1c(=S)[nH]c2scc(-c3cccs3)c2c1=O,/,.,.,.,.,.
O=C(O)c1ccc(Cl)c(S(=O)(=O)Nc2cccc(C(=O)Nc3cccc(C(F)(F)F)c3)c2)c1,70,.,.,.,.,.
N#CCC(=O)Nc1ccc(C(=O)OCC(=O)NC(=O)Nc2ccc3c(c2)OCCO3)cc1,.,.,.,.,.,62
COC(=O)[C@]12C[C@H](CC(=O)NCCCN3CCCC3=O)C(=O)N(Cc3ccc4c(c3)OCO4)C1=C[C@H](COCc1ccccc1)O[C@@H]2C,/,/,/,.,/,/
COc1cc(CC(=O)NCC(C)(C)N2CCOCC2)cc(OC)c1OC,.,.,.,.,.,55
COC(=O)c1ccc2nc(C3CCCCC3)c(Cc3ccccc3OC)n2c1,/,/,/,.,/,/
CC(=O)Nc1cccc(N)c1,28,.,.,/,.,.
CCC(C)(C)NC(=O)c1ccc2c(c1)N(CC(=O)OC)C(=O)C(C)(C)O2,18.0,.,.,.,.,/
COC(=O)CC1=C(C(=O)OC)[C@@H](c2ccccc2[N+](=O)[O-])C(C#N)=C(N)O1,.,.,.,.,.,.
O=C(Cn1c2ccccc2c(=O)c2ccccc21)N/N=C/c1ccc(N2CCCC2)c([N+](=O)[O-])c1,+,.,.,.,.,.
COC(=O)C1=C(C)N(Cc2ccc(C(F)(F)F)cc2)C(=NCc2ccccc2)NC1c1ccccc1 (centres undefined),/,/,/,.,/,/
COc1ccc(C(=O)NCC2CCN(C(=O)C(=O)c3cc4ccccc4o3)CC2)cc1,/,/,/,.,/,/
CCOC(=O)C1C(=O)OC2(CCOC(C)(C)C2)C1C(=O)OCC (centres undefined),29,.,.,.,.,.
COc1ccc(C2NCCc3cc(OC)c(OC)cc32)cc1OC (centres undefined),.,.,.,.,.,60
COc1ccc(-n2nc3c(c2NC(=O)c2ccco2)CS(=O)(=O)C3)cc1,.,.,.,.,.,76.2
COc1ccc(C(N)c2csc(Nc3ccc(S(C)(=O)=O)cc3)n2)cc1 (centres undefined),/,/,/,.,/,/
CCCCNc1ccc2c(c1)OC[C@H](CC(C)C)NS2(=O)=O,/,/,/,.,/,/
COc1cccc(NC(=O)[C@@H]2CCC(=O)N2C2OC(=O)c3ccccc32)c1 (some centres undefined),.,.,.,/,.,.

# Assay outcomes (PubChem BioAssay)
